Experimental findings from ChEMBL document CHEMBL3856284, “Discovery, design and synthesis of 6H-anthra[1,9-cd]isoxazol-6-one scaffold as G9a inhibitor through a combination of shape-based virtual screening and structure-based molecular modification” (Bioorg Med Chem, 2016) are described below.

In data set [1] the target is T1, Histone-lysine N-methyltransferase EHMT2 (Homo sapiens, UniProt Q96KQ7).
T1 sequence (Q96KQ7 whole entry): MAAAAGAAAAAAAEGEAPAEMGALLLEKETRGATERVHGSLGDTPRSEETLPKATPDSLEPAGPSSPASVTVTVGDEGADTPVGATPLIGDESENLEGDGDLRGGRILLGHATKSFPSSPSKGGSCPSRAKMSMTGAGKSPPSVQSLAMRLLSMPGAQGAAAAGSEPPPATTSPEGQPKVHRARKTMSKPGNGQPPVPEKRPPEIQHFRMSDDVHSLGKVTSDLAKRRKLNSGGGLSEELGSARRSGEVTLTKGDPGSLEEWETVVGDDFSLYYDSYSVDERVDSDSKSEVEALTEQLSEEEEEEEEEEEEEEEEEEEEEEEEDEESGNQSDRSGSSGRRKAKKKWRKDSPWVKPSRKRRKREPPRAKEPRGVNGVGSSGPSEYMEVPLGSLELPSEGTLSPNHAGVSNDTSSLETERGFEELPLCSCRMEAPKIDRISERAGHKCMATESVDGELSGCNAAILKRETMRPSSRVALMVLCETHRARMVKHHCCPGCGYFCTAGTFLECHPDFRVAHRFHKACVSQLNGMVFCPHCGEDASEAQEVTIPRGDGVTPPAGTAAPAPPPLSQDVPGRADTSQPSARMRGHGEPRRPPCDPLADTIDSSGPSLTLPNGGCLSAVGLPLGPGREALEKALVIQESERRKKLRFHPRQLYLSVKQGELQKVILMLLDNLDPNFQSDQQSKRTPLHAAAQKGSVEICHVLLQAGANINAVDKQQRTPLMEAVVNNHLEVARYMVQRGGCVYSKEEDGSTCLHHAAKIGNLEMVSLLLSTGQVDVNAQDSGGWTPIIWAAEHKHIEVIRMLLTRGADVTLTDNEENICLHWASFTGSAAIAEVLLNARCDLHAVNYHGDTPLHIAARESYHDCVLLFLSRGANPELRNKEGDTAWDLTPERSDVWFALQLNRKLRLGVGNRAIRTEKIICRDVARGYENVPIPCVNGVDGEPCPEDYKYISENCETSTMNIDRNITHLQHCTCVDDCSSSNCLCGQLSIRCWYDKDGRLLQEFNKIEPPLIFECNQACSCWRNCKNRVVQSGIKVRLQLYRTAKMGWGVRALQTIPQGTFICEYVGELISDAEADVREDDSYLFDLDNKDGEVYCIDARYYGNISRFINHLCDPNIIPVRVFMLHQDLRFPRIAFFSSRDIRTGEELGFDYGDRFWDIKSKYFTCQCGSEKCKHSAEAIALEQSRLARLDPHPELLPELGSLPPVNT
Nature of the data set: Inhibition of G9a (unknown origin) using biotinylated-histone H3 (1 to 21 residues)/S-adenosyl-methionine as substrate/methyl donor after 3 hrs by AlphaScreen assay. Put shortly:
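AlphaScreen G9a assay. Compounds were first screened at 10 µM. IC50 came from concentration-response curves of ten escalating concentrations (0.1 nM–10 µM), using two independent experiments, reported as mean ± SD.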

Data set [2] is described as follows: Antiproliferative activity against human MCF7 cells assessed as inhibition of cell viability after 72 hrs by MTT assay. It counts as functional, cell-based. To be noted: MCF7, 72 h. Background: Tetrazolium assays rely on reduction of a dye to a coloured formazan, in cell work by metabolically active cells.
Data set [3] deals with MCF7. Nature of the data set: Induction of phenotypic changes in human MCF7 cells assessed as distortion at 4 uM after 24 hrs by inverted light microscopic method. Format: functional, cell-based. Put shortly: (§1)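 MCF-7 cells were incubated 24 h with 2, 4 or 8 µM compound, with an untreated group as control. Cell morphology (distortion, blebbing, shrinkage, rounding, necrosis) was examined under an inverted light microscope at ×200.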

Data set [4] has as its system MCF7. Description: Induction of phenotypic changes in human MCF7 cells assessed as membrane blebbing at 4 uM after 24 hrs by inverted light microscopic method. It counts as functional, cell-based. Put shortly: as §1
Data set [5] deals with MCF7. Description: Induction of necrosis in human MCF7 cells at 8 uM after 24 hrs by inverted light microscopic method. It counts as functional, cell-based. Put shortly:
as §1

Data set [6] relates to MCF7. Description: Induction of apoptosis in human MCF7 cells assessed as appearance of apoptotic bodies after 24 hrs by Hoechst 33258 staining-based fluorescence microscopy. It counts as functional, cell-based.
In data set [7] the test system is MCF7. Nature of the data set: Induction of apoptosis in human MCF7 cells assessed as early apoptotic cells at 2 uM after 48 hrs by annexin V staining-based flow cytometric analysis (reference value: 0.5%). Format: functional.
Data set [8] has as its system MCF7. Description: Induction of apoptosis in human MCF7 cells assessed as viable cells at 2 uM after 48 hrs by annexin V staining-based flow cytometric analysis (reference value: 82.85%). It counts as functional. To be noted: MCF7, 48 h, read-out: Activity.
In data set [9] the test system is MCF7. Nature of the data set: Induction of apoptosis in human MCF7 cells assessed as early apoptotic cells at 4 uM after 48 hrs by annexin V staining-based flow cytometric analysis (reference value: 0.5%). It counts as functional. Background: A flow cytometer gives signals particle by particle.
Data set [10] deals with MCF7. Description: Induction of apoptosis in human MCF7 cells assessed as necrotic cells at 4 uM after 48 hrs by annexin V staining-based flow cytometric analysis (reference value: 5.65%). It counts as functional.
Data set [11] relates to MCF7. Description: Induction of apoptosis in human MCF7 cells assessed as late apoptotic cells at 8 uM after 48 hrs by annexin V staining-based flow cytometric analysis (reference value: 11%). It counts as functional.
For data set [12], the system named is MCF7. Description: Induction of apoptosis in human MCF7 cells assessed as necrotic cells at 8 uM after 48 hrs by annexin V staining-based flow cytometric analysis (reference value: 5.65%). Format: functional.
The test system of data set [13] is MCF7. Description: Induction of apoptosis in human MCF7 cells assessed as viable cells at 8 uM after 48 hrs by annexin V staining-based flow cytometric analysis (reference value: 82.85%). Format: functional. The note with it: MCF7, 48 h, read-out: Activity.
Data set [14] deals with T2, Histone-lysine N-methyltransferase EHMT2 (Homo sapiens) (UniProt Q96KQ7).
T2 sequence (whole entry): T1 sequence (Q96KQ7 whole entry)
Nature of the data set: Inhibition of G9a in human MCF7 cells assessed as decrease in dimethylation level of H3K9 at […] after 48 hrs by Western blot method. It counts as cell-based. (In general: A western blot detects proteins with antibodies after separation by electrophoresis.)

Data set [15] has as its target T2, Histone-lysine N-methyltransferase EHMT2 (Homo sapiens). Description: Inhibition of G9a in human MCF7 cells assessed as decrease in trimethylation level of H3K9 after 48 hrs by Western blot method. Format: cell-based.
For data set [16], the system named is Mus musculus. Nature of the data set: AUC in mouse at 10 mg/kg, po after 5 mins to 24 hrs by LC-MS/MS analysis. To be noted: in vivo.
Data set [17] deals with Mus musculus. Nature of the data set: AUC in mouse at 10 mg/kg, iv after 2 mins to 24 hrs by LC-MS/MS analysis. To be noted: in vivo.
In data set [18] the test system is Mus musculus. Description: Tmax in mouse at 10 mg/kg, iv after 2 mins to 24 hrs by LC-MS/MS analysis. To be noted: in vivo.
The subject of data set [19] is Mus musculus. Description: Cmax in mouse at 10 mg/kg, iv after 2 mins to 24 hrs by LC-MS/MS analysis. To be noted: in vivo.
For data set [20], the system named is Mus musculus. Description: Clearance in mouse at 10 mg/kg, po after 5 mins to 24 hrs by LC-MS/MS analysis. To be noted: in vivo.
For data set [21], the system named is Mus musculus. Description: Oral bioavailability in mouse at 10 mg/kg after 5 mins to 24 hrs by LC-MS/MS analysis. The note with it: in vivo.
Data set [22] has as its system Mus musculus. Description: Volume of distribution in mouse at 10 mg/kg, po after 5 mins to 24 hrs by LC-MS/MS analysis. The note with it: in vivo.

By IC50 is commonly meant the concentration that gives 50% inhibition. Broadly, the AUC is concentration integrated over time. In general, Tmax refers to the time from dosing to the highest level. Usually Cmax stands for the highest concentration seen after dosing. One may read the CL/F as clearance divided by bioavailability, as obtained after extravascular dosing. In general, bioavailability refers to the share of a dose that reaches the circulation, judged against a reference dose that is usually intravenous. High values mean much systemic uptake, low ones little systemic uptake.

Activity calls are given as the source filed them. The calls are words filed in the database; no cut-off is given here.

In the case of `O=C1c2ccccc2-c2onc3c(N4CCCCC4)cc(NCCN4CCCC4)c1c23`, the values for the 50% inhibitory concentration (IC50) in data set [1] and in [2] were 2.18 µM and 4.52 µM, respectively. Moreover, the result in the data set on MCF7 [3], with MCF7 [4] and in the data set on MCF7 [5] was Active. Also, the Activity entry is “Dose-dependent effect” with MCF7 [6]; 0.3% in the data set on MCF7 [7]; 0.8% in the data set with MCF7 [9]; 3.1% with MCF7 [10]; 30.05% in the data set with MCF7 [11]; 0.75% in the data set with MCF7 [12]. Moreover, the viability at 2 µM in the data set with MCF7 [8] was determined as 78.2%. In addition, in the data set on MCF7 [13], the viability at 8 µM turned out to be 66.5%. The inhibition entry in data set [14] was “Active”. Moreover, the inhibition entry in [15] was “Dose-dependent effect”. Further, the AUC in the data set on Mus musculus [16] came out at 724 ng·h/mL; in the data set on Mus musculus [17] it was 1300 ng·h/mL. In the data set with Mus musculus [18], the Tmax turned out to be 7.2 min. In addition, the concentration in the data set with Mus musculus [19] peaked (Cmax) at 188 ng/mL. The molecule further showed an apparent clearance (CL/F) with Mus musculus [20] of 253 mL/min/kg. The molecule also showed a bioavailability with Mus musculus [21] of 55.5%. In addition, the Vd in the data set on Mus musculus [22] is 90.7 L/kg.
